Measurements reported in ChEMBL document CHEMBL3627695, “1-Benzyl-2-methyl-3-indolylmethylene barbituric acid derivatives: Anti-cancer agents that target nucleophosmin 1 (NPM1)” (Bioorg Med Chem, 2015).

Experiments:
Type in all cases: functional
CCRF-CEM = assay: Anticancer activity against human CCRF-CEM cells after 48 hrs by sulforhodamine B assay
In short: (§1)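 NCI-60 human tumour cell line panel. Compounds dissolved in DMSO/H2O and tested at five 10-fold dilutions (10⁻⁴ M to 10⁻⁸ M) for 48 hr. GI50 is the molar concentration giving 50% reduction in net cell growth relative to cell numbers on day 0.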

HL-60(TB) = assay: Anticancer activity against human HL-60(TB) cells after 48 hrs by sulforhodamine B assay; conditions: HL-60, 48 h; in short: as §1
K562 = assay: Anticancer activity against human K562 cells after 48 hrs by sulforhodamine B assay; conditions: K562, 48 h; in short: as §1
[1] = Anticancer activity against human MOLT4 cells after 48 hrs by sulforhodamine B assay; conditions: MOLT-4, 48 h; in short: as §1
[2] = Anticancer activity against human RPMI8226 cells after 48 hrs by sulforhodamine B assay; conditions: RPMI-8226, 48 h; in short: as §1
SR = assay: Anticancer activity against human SR cells after 48 hrs by sulforhodamine B assay
In short: (§2)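 NCI-60 panel protocol. Compounds were dissolved in DMSO/H2O and tested at five 10-fold concentrations (10⁻⁴ to 10⁻⁸ M) with 48 hr incubation. GI50 is the molar concentration giving a 50% reduction in net cell growth relative to cell numbers on day 0.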

A549 = assay: Anticancer activity against human A549/ATCC cells after 48 hrs by sulforhodamine B assay; conditions: A549, 48 h; in short: as §1
HOP-62 = assay: Anticancer activity against human HOP62 cells after 48 hrs by sulforhodamine B assay; conditions: HOP-62, 48 h; in short: as §1
[3] = Anticancer activity against human HOP92 cells after 48 hrs by sulforhodamine B assay; conditions: HOP-92, 48 h; in short: as §1
NCI-H226 = assay: Anticancer activity against human NCI-H226 cells after 48 hrs by sulforhodamine B assay; conditions: NCI-H226, 48 h; in short: as §1
NCI-H322M = assay: Anticancer activity against human NCI-H322M cells after 48 hrs by sulforhodamine B assay; in short: as §1
NCI-H460 = assay: Anticancer activity against human NCI-H460 cells after 48 hrs by sulforhodamine B assay; conditions: NCI-H460, 48 h; in short: as §1
NCI-H522 = assay: Anticancer activity against human NCI-H522 cells after 48 hrs by sulforhodamine B assay; conditions: NCI-H522, 48 h; in short: as §1
[4] = Anticancer activity against human COLO205 cells after 48 hrs by sulforhodamine B assay; conditions: COLO 205, 48 h; in short: as §1
[5] = Anticancer activity against human HCC2998 cells after 48 hrs by sulforhodamine B assay; conditions: HCC 2998, 48 h; in short: as §1
HCT-116 = assay: Anticancer activity against human HCT116 cells after 48 hrs by sulforhodamine B assay; conditions: HCT-116, 48 h; in short: as §1
HCT-15 = assay: Anticancer activity against human HCT15 cells after 48 hrs by sulforhodamine B assay; conditions: HCT-15, 48 h; in short: as §1
HT-29 = assay: Anticancer activity against human HT-29 cells after 48 hrs by sulforhodamine B assay; conditions: HT-29, 48 h; in short: as §1
KM12 = assay: Anticancer activity against human KM12 cells after 48 hrs by sulforhodamine B assay; conditions: KM12, 48 h; in short: as §1
SW-620 = assay: Anticancer activity against human SW620 cells after 48 hrs by sulforhodamine B assay; conditions: SW-620, 48 h; in short: as §2
SF-268 = assay: Anticancer activity against human SF268 cells after 48 hrs by sulforhodamine B assay; conditions: SF-268, 48 h; in short: as §1
[6] = Anticancer activity against human SF295 cells after 48 hrs by sulforhodamine B assay; conditions: SF-295, 48 h; in short: as §1
[7] = Anticancer activity against human SF539 cells after 48 hrs by sulforhodamine B assay; conditions: SF-539, 48 h; in short: as §1
SNB-19 = assay: Anticancer activity against human SNB19 cells after 48 hrs by sulforhodamine B assay; conditions: SNB-19, 48 h; in short: as §1
SNB-75 = assay: Anticancer activity against human SNB75 cells after 48 hrs by sulforhodamine B assay; conditions: SNB-75, 48 h; in short: as §1
U-251 = assay: Anticancer activity against human U251 cells after 48 hrs by sulforhodamine B assay; conditions: U-251, 48 h; in short: as §2
[8] = Anticancer activity against human LOXIMVI cells after 48 hrs by sulforhodamine B assay; conditions: LOX IMVI; in short: as §1
Malme-3M = assay: Anticancer activity against human MALME-3M cells after 48 hrs by sulforhodamine B assay; in short: as §1

## Cc1c(C=C2C(=O)NC(=S)NC2=O)c2ccccc2n1Cc1ccc(C#N)cc1
CCRF-CEM
  GI50: 840 nM
HL-60(TB)
  GI50: 1080 nM
K562
  GI50: 1770 nM
[1]
  GI50: 1820 nM
[2]
  GI50: 570 nM
SR
  GI50: 560 nM
A549
  GI50: 2480 nM
HOP-62
  GI50: 1960 nM
[3]
  GI50: 1280 nM
NCI-H226
  GI50: 1790 nM
NCI-H322M
  GI50: 1930 nM
NCI-H460
  GI50: 2010 nM
NCI-H522
  GI50: 1750 nM
[4]
  GI50: 1730 nM
[5]
  GI50: 1790 nM
HCT-116
  GI50: 1290 nM
HCT-15
  GI50: 1740 nM
HT-29
  GI50: 1760 nM
KM12
  GI50: 1740 nM
SW-620
  GI50: 1360 nM
SF-268
  GI50: 1600 nM
[6]
  GI50: 1880 nM
[7]
  GI50: 1290 nM
SNB-19
  GI50: 1770 nM
SNB-75
  GI50: 2040 nM
U-251
  GI50: 1610 nM
[8]
  GI50: 900 nM
Malme-3M
  GI50: 2500 nM
